Assay results published in ChEMBL document CHEMBL4699421 (RSC Med Chem, 2020).
pEC50, pKi: −log10 of the molar value. Where a SMILES comes first, the peptide text is derived from it. [ ]: non-standard residue; d: D form. The star is where a group is joined. Cbz = O=C(OCc1ccccc1)*; Ac3c = NC1(C(=O)O)CC1

Key:
[1] = test system: Trypanosoma cruzi; experiment: Trypanocidal activity against Trypanosoma cruzi Tulahuen LacZ intracellular amastigote form infected in monkey LLC-MK2 cells incubated for 72 hrs by chlorophenol red beta-D-galactopyranoside substrate based spectrophotometric assay; format: functional, organism-based; settings: LLC-MK2, 72 h
Outline: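 LLC-MK2 at 5 × 10^4 cells per mL infected with Tulahuen LacZ trypomastigotes at 5 × 10^5 per mL, 24 h at 37 °C, 5% CO2. Extracellular parasites washed off. Compounds 1.95–250 µM (DMSO) added for 72 h. […] Benznidazole as positive control, DMSO as negative.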

[2] = Selectivity index, ratio of CC50 for human U2OS cells assessed as reduction in cell viability incubated for 72 hrs by MTT assay to EC50 for Trypanosoma cruzi […]; format: toxicity, cell-based; settings: read-out: Ratio CC50/EC50
[3] = Cytotoxicity against human U2OS cells assessed as reduction in cell viability incubated for 72 hrs by MTT assay; format: cell-based
Outline: (§1)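 Cells seeded at 5 × 10^4 cells per mL and grown 48 h (LLC-MK2 in RPMI; U2OS in high glucose DMEM). MTT 2.0 mg/mL added for 4 h, formazan dissolved in DMSO, read at 570 nm. CC50 from percent reduction versus untreated control.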

[4] = test system: Trypanosoma cruzi; experiment: Trypanocidal activity against Trypanosoma cruzi Y intracellular amastigote form infected in human U2OS cells
[5] = Cytotoxicity against monkey LLC-MK2 cells assessed as reduction in cell viability incubated for 72 hrs by MTT assay; format: cell-based, Macaca mulatta; settings: rhesus monkey; outline: as §1
[6] = Selectivity index, ratio of CC50 for monkey LLC-MK2 cells assessed as reduction in cell viability incubated for 72 hrs by MTT assay to EC50 for Trypanosoma cruzi Tulahuen LacZ intracellular amastigote form infected in monkey LLC-MK2 cells incubated for 72 hrs by chlorophenol red beta-D-galactopyranoside substrate based spectrophotometric assay; format: toxicity; settings: read-out: Ratio CC50/EC50
[7] = L-Cysteine reactivity in pH 7.4 phosphate buffer assessed as decay constant; format: physicochemical
Outline: (§2)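 HPLC reactivity at 37 °C in 0.05 M phosphate pH 7.4 with 1.0 mM EDTA and 5% acetonitrile, thiol glutathione or cysteine. Inhibitor solution 2.5 mM (stock). Aliquots injected over time on a 5–100% acetonitrile/water gradient with PDA detection 210–400 nm. Half-life and K from a one-phase decay fit, pseudo-first-order. Thiol-free control run for stability. Halved-concentration runs also reported.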

[8] = L-Cysteine reactivity in pH 7.4 phosphate buffer assessed as decay constant at 1.25 mM; format: physicochemical; settings: pH 7.4, 1250 µM; outline: as §2
[9] = Glutathione reactivity in pH 7.4 phosphate buffer assessed decay constant at 1.25 mM; format: physicochemical; settings: pH 7.4, 1250 µM; outline: as §2
[10] = biological target: Cruzipain (Trypanosoma cruzi, UniProt P25779); experiment: Covalent inhibition of Trypanosoma cruzi cruzipain using Z-Phe-Arg-7-amidomethylcoumarin as substrate measured after 5 mins by fluorometric analysis
Chain of Cruzipain (P25779 whole entry, the tested form may be a part): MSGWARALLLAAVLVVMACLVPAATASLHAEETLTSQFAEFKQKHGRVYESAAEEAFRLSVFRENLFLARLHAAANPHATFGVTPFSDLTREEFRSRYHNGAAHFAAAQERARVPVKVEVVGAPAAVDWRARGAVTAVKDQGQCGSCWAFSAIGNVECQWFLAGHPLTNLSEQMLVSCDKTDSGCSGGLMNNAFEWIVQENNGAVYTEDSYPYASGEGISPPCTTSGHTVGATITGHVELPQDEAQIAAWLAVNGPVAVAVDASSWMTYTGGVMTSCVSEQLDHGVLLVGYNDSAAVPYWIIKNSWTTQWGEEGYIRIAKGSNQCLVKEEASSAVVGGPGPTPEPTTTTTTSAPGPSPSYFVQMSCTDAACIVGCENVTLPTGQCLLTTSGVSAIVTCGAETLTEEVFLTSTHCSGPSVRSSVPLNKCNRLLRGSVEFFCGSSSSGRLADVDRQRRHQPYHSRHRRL
Outline: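 Recombinant cruzain catalytic domain (no C-terminal extension), 0.15 nM, activated 20 min in 100 mM acetate pH 5.5, 300 mM NaCl, 5 mM DTT, then 2 min with inhibitor. Assay buffer adds 5% DMSO and 0.01% Triton X-100. Z-FR-AMC hydrolysis read at 355/460 nm, 37 °C, over 5 min. Wells checked for precipitation and background fluorescence.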

[11] = test system: Trypanosoma cruzi; experiment: Trypanocidal activity against Trypanosoma cruzi […] relative to benznidazole; format: functional
[12] = Glutathione reactivity in pH 7.4 phosphate buffer assessed as half life at 2.5 mM by HPLC analysis; format: physicochemical; settings: phosphate buffer with glutathione; outline: as §2
[13] = L-Cysteine reactivity in pH 7.4 phosphate buffer assessed as half life at 2.5 mM by HPLC analysis; format: physicochemical; settings: phosphate buffer with L-cysteine; outline: as §2
[14] = Glutathione reactivity in pH 7.4 phosphate buffer assessed as decay constant; format: physicochemical; outline: as §2

Compound	pEC50 [1]	selectivity ratio at 72 h [2]	CC50 at 72 h [3] [µM]	pEC50 [4]	CC50 at 72 h [5] [µM]	also measured
N#CCNC(=O)[C@H](Cc1ccccc1)NC(=O)OCc1ccccc1	< 4.00	> 27.8	> 100	5.44	> 100	selectivity ratio at 72 h [6]: 1.1
N#CCNC(=O)[C@H](Cc1ccccc1)NC(=O)c1ccccc1	< 4.00					K [7]: 9.33 10^-2/min
CCN(CC)C(=O)/C=C/C1(NC(=O)[C@H](Cc2ccccc2)NC(=O)OCc2ccccc2)CC1	< 4.00				> 100	
CNC(=O)/C=C/C1(NC(=O)[C@H](Cc2ccccc2)NC(=O)OCc2ccccc2)CC1		> 8.2	> 100	4.92		
O=C(N[C@@H](Cc1ccccc1)C(=O)Nc1cnoc1)OCc1ccccc1	4.59	> 19.6	> 100	5.29	> 100	selectivity ratio at 72 h [6]: > 3.9
Cc1coc(NC(=O)[C@H](Cc2ccccc2)NC(=O)OCc2ccccc2)n1	< 4.00				> 100	
CCOC(=O)/C=C/C1(NC(=O)[C@H](Cc2ccccc2)NC(=O)OCc2ccccc2)CC1	4.10				> 100	selectivity ratio at 72 h [6]: > 1.2
CC(C)C[C@H](NC(=O)c1cc(C(C)(C)C)nn1C)C(=O)N(C)N(C)C#N	5.08			5.08		K [8]: 3.15 10^-2/min; K [9]: 1.01 10^-2/min
N#CC1(NC(=O)[C@H](Cc2ccccc2)NC(=O)OCc2ccccc2)CC1	< 4.00	4.4	6	6.00	> 100	
N#CC1(NC(=O)[C@H](Cc2ccccc2)NC(=O)c2ccccc2)CC1	< 4.00					K [7]: 0.436 10^-2/min
CON(C)C(=O)CNC(=O)[C@H](Cc1ccccc1)NC(=O)OCc1ccccc1	< 4.00				> 100	pKi [10]: 4.00
O=C(N[C@@H](Cc1ccccc1)C(=O)Nc1cnoc1)c1ccccc1		> 16.6	> 100	5.22		pKi [10]: 4.70
O=C(N[C@@H](Cc1ccccc1)C(=O)NC/C=N/O)OCc1ccccc1			> 100	< 4.00		pKi [10]: 5.00
O=C(N[C@@H](Cc1c[nH]c2ccccc12)C(=O)Nc1cnoc1)c1ccccc1		> 8.2	> 100	4.65		pKi [10]: 5.00
CN(C#N)N(C)C(=O)[C@H](Cc1ccccc1)NC(=O)OCc1ccccc1	4.66	3.2	10.2	5.49	42	selectivity ratio at 72 h [6]: 1.9
O=CC1(NC(=O)[C@H](Cc2ccccc2)NC(=O)OCc2ccccc2)CC1 (Cbz-Phe-[Ac3c]-aldehyde)	< 4.00	58.4	3	7.00	> 100	fold change (FC) [11]: 10; half-life at 2500 µM [12]: 40 min; K [7]: 3.12 10^-2/min; half-life at 2500 µM [13]: 22.2 min; K [14]: 1.73 10^-2/min
COC(=O)C1=C(C#N)NC(C)=C(C(=O)OC(C)C)C1c1cccc([N+](=O)[O-])c1 (configuration not stated) [NILVADIPINE]						half-life at 2500 µM [12]: > 5000 min; K [7]: 1.41 10^-2/min
